According to ChEMBL document CHEMBL1154855 (Eur J Med Chem, 2010):
In brackets after ≈: the same amount, converted by molar mass.

What was measured:
[1] = test system: HEL; assay: Cytotoxicity against Herpes simplex virus 2 G infected HEL cells by trypan blue exclusion method; type: cell-based; conditions: human, hel
Outline: (§1)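 Uninfected confluent cultures were run in parallel with the infected cultures. Medium was replaced by 1 ml maintenance medium with serial compound concentrations; cell controls received no compound. Cultures were incubated at 37 °C. After 2 and 7 days, compound was withdrawn and viability was determined by trypan blue exclusion.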

[2] = test system: HEL; assay: Cytotoxicity against Vaccinia virus infected HEL cells by trypan blue exclusion method; type: cell-based; conditions: human, hel; outline: as §1
[3] = test system: HEL; assay: Cytotoxicity against Herpes simplex virus 1 KOS infected HEL cells by trypan blue exclusion method; type: cell-based; conditions: human, hel; outline: as §1
[4] = test system: HEL; assay: Cytotoxicity against VSV infected HEL cells by trypan blue exclusion method; type: cell-based; conditions: human, hel; outline: as §1
[5] = test system: HEL; assay: Cytotoxicity against acyclovir-sensitive Herpes simplex virus 1 KOS infected HEL cells by trypan blue exclusion method; type: cell-based; conditions: human; outline: as §1
[6] = test system: Vesicular stomatitis virus; assay: Antiviral activity against VSV infected in HEL cells assessed as protection from virus-induced cytopathogenicity after 1 to 2 days by MTT assay; type: functional, organism-based
[7] = test system: HeLa; assay: Cytotoxicity against Human coxsackievirus B4 infected human HeLa cells by trypan blue exclusion method; type: cell-based; conditions: hela; outline: as §1
[8] = test system: Mammalian orthoreovirus 1; assay: Antiviral activity against Reovirus 1 infected in african green monkey Vero cells assessed as protection from virus-induced cytopathogenicity after 6 to 7 days by MTT assay; type: functional, organism-based; conditions: Mammalian orthoreovirus 1, Vero
[9] = test system: Vero; assay: Cytotoxicity against Punta Toro virus infected african green monkey Vero cells by trypan blue exclusion method; type: cell-based; conditions: chlorocebus sabaeus, vero; outline: as §1
[10] = test system: Vesicular stomatitis virus; assay: Antiviral activity against VSV infected in human HeLa cells assessed as protection from virus-induced cytopathogenicity after 1 to 2 days by MTT assay; type: functional, organism-based
[11] = test system: Vero; assay: Cytotoxicity against Reovirus 1 infected african green monkey Vero cells by trypan blue exclusion method; type: cell-based; conditions: chlorocebus sabaeus, vero; outline: as §1
[12] = test system: Human respirovirus 3; assay: Antiviral activity against PIV 3 infected in african green monkey Vero cells assessed as protection from virus-induced cytopathogenicity after 6 to 7 days by MTT assay; type: functional, organism-based; conditions: Human respirovirus 3, Vero
[13] = test system: HeLa; assay: Cytotoxicity against Respiratory syncytial virus infected human HeLa cells by trypan blue exclusion method; type: cell-based; conditions: hela; outline: as §1
[14] = test system: Sindbis virus; assay: Antiviral activity against Sindbis virus infected in african green monkey Vero cells assessed as protection from virus-induced cytopathogenicity after 2 to 3 days by MTT assay; type: functional, organism-based
[15] = test system: Vero; assay: Cytotoxicity against Human coxsackievirus B4 infected african green monkey Vero cells by trypan blue exclusion method; type: cell-based; conditions: chlorocebus sabaeus, vero; outline: as §1
[16] = test system: Vero; assay: Cytotoxicity against PIV 3 infected african green monkey Vero cells by trypan blue exclusion method; type: cell-based; conditions: chlorocebus sabaeus, vero; outline: as §1
[17] = test system: Coxsackievirus B4; assay: Antiviral activity against Human coxsackievirus B4 infected in african green monkey Vero cells assessed as protection from virus-induced cytopathogenicity after 2 days by MTT assay; type: functional, organism-based; conditions: Enterovirus B, 48 h
[18] = test system: Respiratory syncytial virus; assay: Antiviral activity against Respiratory syncytial virus infected in human HeLa cells assessed as protection from virus-induced cytopathogenicity after 4 days by MTT assay; type: functional, organism-based; conditions: 96 h
[19] = test system: Vero; assay: Cytotoxicity against Sindbis virus infected african green monkey Vero cells by trypan blue exclusion method; type: cell-based; conditions: chlorocebus sabaeus, vero; outline: as §1
[20] = test system: Punta Toro virus; assay: Antiviral activity against Punta Toro virus infected in african green monkey Vero cells assessed as protection from virus-induced cytopathogenicity by MTT assay; type: functional, organism-based
[21] = test system: HeLa; assay: Cytotoxicity against VSV infected human HeLa cells by trypan blue exclusion method; type: cell-based; conditions: hela; outline: as §1
[22] = test system: Escherichia coli; assay: Antibacterial activity against Escherichia coli after 24 hrs by broth microdilution method; type: functional; conditions: Escherichia coli, 24 h; read-out: MIC
Outline: (§2)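 Clinical isolates. Each dilution received 100 μl of 0.5 McFarland fresh culture. Solvent (DMSO), growth and standard controls were included. Tubes were incubated at 37 °C for 24 h. MIC is the highest dilution showing no turbidity. Tests were run in triplicate, with at least two repetitions.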

[23] = test system: Proteus mirabilis; assay: Antibacterial activity against Proteus mirabilis after 24 hrs by broth microdilution method; type: functional; conditions: Proteus mirabilis, 24 h; read-out: MIC; outline: as §2
[24] = test system: Streptococcus viridans; assay: Antibacterial activity against Streptococcus viridans after 24 hrs by broth microdilution method; type: functional; conditions: Streptococcus viridans, 24 h; read-out: MIC; outline: as §2
[25] = test system: Klebsiella pneumoniae; assay: Antibacterial activity against Klebsiella pneumoniae after 24 hrs by broth microdilution method; type: functional; conditions: Klebsiella pneumoniae, 24 h; read-out: MIC; outline: as §2
[26] = test system: Felid alphaherpesvirus 1; assay: Antiviral activity against Feline herpesvirus infected in cat CRFK cells assessed as protection from virus-induced cytopathogenicity by MTT assay; type: functional, organism-based; conditions: Felid alphaherpesvirus 1, CRFK
[27] = test system: MDCK; assay: Cytotoxicity against Influenza B virus infected MDCK cells by trypan blue exclusion method; type: cell-based, Canis lupus familiaris; conditions: dog
[28] = test system: Human alphaherpesvirus 2; assay: Antiviral activity against Herpes simplex virus 2 G infected in HEL cells assessed as protection from virus-induced cytopathogenicity after 2 to 3 days by MTT assay; type: functional, organism-based; conditions: Human alphaherpesvirus 2, strain G
[29] = test system: Influenza A virus; assay: Antiviral activity against Influenza A virus H1N1 infected in MDCK cells assessed as protection from virus-induced cytopathogenicity after 6 to 7 days by MTT assay; type: functional, organism-based
[30] = Cytotoxicity against HIV2 ROD infected human MT4 cells by MTT assay; type: cell-based; conditions: MT4 cells infected with HIV-2 ROD
Outline: (§3)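 MT-4 cells (3 × 10^4 per well) were cultured in microdilution trays with various concentrations of compound, then incubated 5 days at 37 °C, and viable cell number was read by MTT.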

[31] = Cytotoxicity against Feline coronavirus infected cat CRFK cells by trypan blue exclusion method; type: cell-based, Felis catus; conditions: crfk; outline: as §1
[32] = test system: Influenza A virus; assay: Antiviral activity against Influenza A virus H3N2 infected in MDCK cells assessed as protection from virus-induced cytopathogenicity after 6 to 7 days by MTT assay; type: functional, organism-based
[33] = Cytotoxicity against HIV1 3B-infected human MT4 cells by MTT assay; type: cell-based; conditions: MT4 cells infected with HIV-1 3B; outline: as §3
[34] = Cytotoxicity against Feline herpesvirus infected cat CRFK cells by trypan blue exclusion method; type: cell-based, Felis catus; conditions: crfk; outline: as §1
[35] = test system: MDCK; assay: Cytotoxicity against Influenza A virus subtype H3N2 infected MDCK cells by trypan blue exclusion method; type: cell-based, Canis lupus familiaris; conditions: dog
[36] = test system: Human alphaherpesvirus 1; assay: Antiviral activity against acyclovir-sensitive Herpes simplex virus 1 KOS infected in HEL cells assessed as protection from virus-induced cytopathogenicity after 2 to 3 days by MTT assay; type: functional, organism-based; conditions: Human alphaherpesvirus 1, KOS
[37] = test system: Influenza B virus; assay: Antiviral activity against Influenza B virus infected in MDCK cells assessed as protection from virus-induced cytopathogenicity after 6 to 7 days by MTT assay; type: functional, organism-based
[38] = test system: Human immunodeficiency virus 1; assay: Antiviral activity against HIV1 3B-infected in human MT4 cells assessed as protection from virus-induced cytopathogenicity after 5 days by MTT assay; type: functional, organism-based; conditions: Human immunodeficiency virus 1, 3B, MT4, 120 h
Outline: (§4)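 MT-4 cells at 3 × 10^4 per well were infected with HIV (IIIB or ROD) at 50% cell culture infective doses. Graded compound concentrations were added immediately after infection. Plates were incubated for 5 days at 37 °C and viable cells were counted by MTT.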

[39] = test system: Human alphaherpesvirus 1; assay: Antiviral activity against Herpes simplex virus 1 KOS infected in HEL cells assessed as protection from virus-induced cytopathogenicity after 2 to 3 days by MTT assay; type: functional, organism-based; conditions: Human alphaherpesvirus 1, KOS
[40] = test system: Human immunodeficiency virus 2; assay: Antiviral activity against HIV2 ROD infected in human MT4 cells assessed as protection from virus-induced cytopathogenicity after 5 days by MTT assay; type: functional, organism-based; conditions: Human immunodeficiency virus 2, ISOLATE ROD, MT4, 120 h; outline: as §4
[41] = test system: Feline coronavirus; assay: Antiviral activity against Feline coronavirus infected in cat CRFK cells assessed as protection from virus-induced cytopathogenicity by MTT assay; type: functional, organism-based; conditions: Alphacoronavirus 1, CRFK
[42] = test system: MDCK; assay: Cytotoxicity against Influenza A virus subtype H1N1 infected MDCK cells by trypan blue exclusion method; type: cell-based, Canis lupus familiaris; conditions: dog
[43] = test system: Coxsackievirus B4; assay: Antiviral activity against Human coxsackievirus B4 infected in human HeLa cells assessed as protection from virus-induced cytopathogenicity after 2 days by MTT assay; type: functional, organism-based; conditions: Enterovirus B, 48 h

Compound	CC50 [1]	CC50 [2]	CC50 [3]	CC50 [4]	CC50 [5]	EC50 [6]	CC50 [7]	EC50 [8]	EC50 [10]	CC50 [11]	EC50 [12]	CC50 [13]	EC50 [14]	CC50 [15]	CC50 [16]	EC50 [17]	EC50 [18]	CC50 [19]	EC50 [20]	CC50 [21]	further results
O=c1[nH]c(=O)n([C@H]2C[C@H](O)[C@@H](CO)O2)cc1/C=C/Br [BRIVUDINE]	> 250000 nM	> 250000 nM	> 250000 nM	> 250000 nM	> 250000 nM	> 250000 nM															
Nc1ncnc2c1ncn2C[C@H](O)CO [(S)-DHPA]							> 250000 nM	> 250000 nM	146000 nM	> 250000 nM	> 250000 nM	> 250000 nM	> 250000 nM	> 250000 nM	> 250000 nM	> 250000 nM	146000 nM	> 250000 nM	> 250000 nM	> 250000 nM	CC50 [9]: > 250000 nM
CC1(C)S[C@@H]2[C@H](NC(=O)[C@H](N)c3ccccc3)C(=O)N2[C@H]1C(=O)O [AMPICILLIN TRIHYDRATE]																					MIC [22]: 1.23 µM; MIC [23]: 1.23 µM; MIC [24]: > 2.47 µM; MIC [25]: 0.6 µM
COc1cc(/C=C/C(=O)C(CCOC(=O)CCC(NC(=O)c2ccc(NCc3cnc4nc(N)[nH]c(=O)c4n3)cc2)C(=O)O)C(=O)/C=C/c2ccc(O)c(OC)c2)ccc1O (centres undefined)	> 11 nM	> 11 nM	> 11 nM	> 11 nM	> 11 nM	> 11 nM	> 11 nM	> 11 nM	> 11 nM	> 11 nM	> 11 nM	> 11 nM	> 11 nM	> 11 nM	> 11 nM	> 11 nM	> 11 nM	> 11 nM	> 11 nM	> 11 nM	EC50 [26]: > 11 nM; MIC [23]: 0.09 µM (≈ 0.0752 µg/mL); CC50 [27]: > 11 nM; EC50 [28]: > 11 nM; EC50 [29]: > 11 nM; CC50 [30]: > 65 nM; CC50 [31]: > 11 nM; EC50 [32]: > 11 nM; CC50 [33]: > 63 nM; CC50 [34]: > 11 nM; CC50 [35]: > 11 nM; EC50 [36]: > 11 nM; EC50 [37]: > 11 nM; IC50 [38]: 63 nM; EC50 [39]: > 11 nM; IC50 [40]: 65 nM; EC50 [41]: > 11 nM; CC50 [42]: > 11 nM; EC50 [43]: > 11 nM
